Reference: ChEMBL document CHEMBL1135766, “Synthesis of conformationally constrained analogues of linezolid: structure-activity relationship (SAR) studies on selected novel tricyclic oxazolidinones” (2002)
Converted amounts (≈) assume the structure as drawn.

Legend:
Enterococcus faecalis [1] = assay: In vitro antibacterial activity against Enterococcus faecalis ATCC 29212 (E. f. 034) vancomycin sensitive; type: functional
How it was run: (§1)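 Broth microdilution MIC per NCCLS guidelines in Mueller Hinton medium. Doubling dilutions from 256 to 1 μg/mL, inoculum (1–5) × 10⁵ CFU/mL, incubated overnight in ambient air at 35 °C. MIC is the lowest concentration giving complete growth inhibition. Linezolid and vancomycin served as controls.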

Enterococcus faecium = assay: In vitro antibacterial activity against Enterococcus faecium ATCC 12202 (E.fm 154) vancomycin resistant; type: functional, enterococcus fecium; how it was run: as §1
Enterococcus faecalis [2] = assay: In vitro antibacterial activity against Enterococcus faecalis NCTC 12201 (E. f. 153) vancomycin resistant; type: functional; how it was run: as §1
Staphylococcus aureus [3] = assay: In vitro antibacterial activity against Staphylococcus aureus ATCC 49951 (S. a. 213); type: functional; how it was run: as §1
Staphylococcus aureus [4] = assay: In vitro antibacterial activity against methicillin resistant Staphylococcus aureus ATCC 33591 (S. a. 019); type: functional; how it was run: as §1
Staphylococcus aureus [5] = assay: In vitro antibacterial activity against Staphylococcus aureus ATCC 29213 (S. a. 035); type: functional
How it was run: (§2)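 Broth microdilution per NCCLS guidelines in Mueller Hinton medium. Doubling dilutions 256–1 μg/mL; inoculum (1–5) × 10⁵ CFU/mL; plates incubated overnight at 35 °C in ambient air. MIC read as the lowest concentration giving complete growth inhibition. Linezolid and vancomycin served as controls.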

Enterococcus faecalis [6] = assay: In vitro antibacterial activity against Enterococcus faecalis ATCC 29212 (E. f. 153) vancomycin sensitive; type: functional; how it was run: as §2
Mus musculus [7] = assay: In vivo antibacterial activity in a murine systemic infection model; type: functional
How it was run: (§3)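 Female Swiss Albino mice (22–25 g, n = 6) were infected intraperitoneally with 0.5 mL S. aureus ATCC 29213. The inoculum was grown 2–3 h at 35 °C in BHI broth and adjusted to 100 × LD50 in 5% hog gastric mucin. Compound was suspended in 0.25% carboxymethyl cellulose and given orally 1 and 6 h post-infection; controls received saline. Cumulative mortality was scored over 48 h, and ED50 was derived by linear regression.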

Mus musculus [8] = assay: In vivo antibacterial activity in a murine systemic infection model (95%confidence limits); type: functional; how it was run: as §3

CCCC/C(S)=N\C[C@H]1CN(c2cc(F)c3c(c2)OC[C@@H]2CCCN32)C(=O)O1
MIC (Enterococcus faecalis [1]): 2 mg/L (≈ 4.91 µM)
MIC (Enterococcus faecium): 2 mg/L (≈ 4.91 µM)
MIC (Enterococcus faecalis [2]): 2 mg/L (≈ 4.91 µM)
MIC (Staphylococcus aureus [3]): 2 mg/L (≈ 4.91 µM)
MIC (Staphylococcus aureus [4]): 2 mg/L (≈ 4.91 µM)
MIC (Staphylococcus aureus [5]): 4 mg/L (≈ 9.82 µM)

O=CNC[C@H]1CN(c2cc(F)c3c(c2)OC[C@@H]2CCCN32)C(=O)O1
MIC (Enterococcus faecalis [1]): 4 mg/L (≈ 11.9 µM)
MIC (Enterococcus faecium): 8 mg/L (≈ 23.9 µM)
MIC (Enterococcus faecalis [2]): 4 mg/L (≈ 11.9 µM)
MIC (Staphylococcus aureus [3]): 4 mg/L (≈ 11.9 µM)
MIC (Staphylococcus aureus [4]): 4 mg/L (≈ 11.9 µM)
MIC (Staphylococcus aureus [5]): 8 mg/L (≈ 23.9 µM)

C=CC(=O)NC[C@H]1CN(c2ccc3c(c2)OC[C@@H]2CCCN32)C(=O)O1
MIC (Enterococcus faecalis [1]): 8 mg/L (≈ 23.3 µM)
MIC (Enterococcus faecium): 8 mg/L (≈ 23.3 µM)
MIC (Enterococcus faecalis [2]): 8 mg/L (≈ 23.3 µM)
MIC (Staphylococcus aureus [4]): 4 mg/L (≈ 11.6 µM)
MIC (Staphylococcus aureus [5]): 8 mg/L (≈ 23.3 µM)

CC(C)C(=O)NC[C@H]1CN(c2ccc3c(c2)OC[C@@H]2CCCN32)C(=O)O1
MIC (Enterococcus faecalis [1]): 32 mg/L (≈ 89 µM)
MIC (Enterococcus faecium): 32 mg/L (≈ 89 µM)
MIC (Enterococcus faecalis [2]): 32 mg/L (≈ 89 µM)
MIC (Staphylococcus aureus [4]): 8 mg/L (≈ 22.3 µM)
MIC (Staphylococcus aureus [5]): 16 mg/L (≈ 44.5 µM)

O=C(NC[C@H]1CN(c2ccc3c(c2)OC[C@@H]2CCCN32)C(=O)O1)C(F)F
MIC (Enterococcus faecalis [1]): 4 mg/L (≈ 10.9 µM)
MIC (Enterococcus faecium): 4 mg/L (≈ 10.9 µM)
MIC (Staphylococcus aureus [4]): 2 mg/L (≈ 5.44 µM)
MIC (Enterococcus faecalis [6]): 4 mg/L (≈ 10.9 µM)
MIC (Staphylococcus aureus [5]): 4 mg/L (≈ 10.9 µM)

O=C1O[C@@H](C/N=C/S)CN1c1cc(F)c2c(c1)OC[C@@H]1CCCN21
MIC (Enterococcus faecalis [1]): 1 mg/L (≈ 2.85 µM)
MIC (Enterococcus faecium): 2 mg/L (≈ 5.69 µM)
MIC (Enterococcus faecalis [2]): 1 mg/L (≈ 2.85 µM)
MIC (Staphylococcus aureus [3]): 1 mg/L (≈ 2.85 µM)
ED50 (Mus musculus [7]): 9.07 mg/kg
MIC (Staphylococcus aureus [4]): 1 mg/L (≈ 2.85 µM)
MIC (Staphylococcus aureus [5]): 1 mg/L (≈ 2.85 µM)

CC(C)O/C(S)=N\C[C@H]1CN(c2cc(F)c3c(c2)OC[C@@H]2CCCN32)C(=O)O1
MIC (Enterococcus faecalis [1]): 8 mg/L (≈ 19.5 µM)
MIC (Enterococcus faecium): 8 mg/L (≈ 19.5 µM)
MIC (Staphylococcus aureus [3]): 8 mg/L (≈ 19.5 µM)
MIC (Staphylococcus aureus [4]): 8 mg/L (≈ 19.5 µM)
MIC (Enterococcus faecalis [6]): 8 mg/L (≈ 19.5 µM)
MIC (Staphylococcus aureus [5]): 8 mg/L (≈ 19.5 µM)

C/C(S)=N\C[C@H]1CN(c2cc(F)c3c(c2)OC[C@@H]2CCCN32)C(=O)O1
MIC (Enterococcus faecalis [1]): 1 mg/L (≈ 2.74 µM)
MIC (Enterococcus faecium): 1 mg/L (≈ 2.74 µM)
MIC (Enterococcus faecalis [2]): 1 mg/L (≈ 2.74 µM)
MIC (Staphylococcus aureus [3]): 0.5 mg/L (≈ 1.37 µM)
ED50 (Mus musculus [7]): 30 mg/kg
MIC (Staphylococcus aureus [4]): 0.5 mg/L (≈ 1.37 µM)
MIC (Staphylococcus aureus [5]): 0.5 mg/L (≈ 1.37 µM)

CCC/C(S)=N\C[C@H]1CN(c2cc(F)c3c(c2)OC[C@@H]2CCCN32)C(=O)O1
MIC (Enterococcus faecalis [1]): 1 mg/L (≈ 2.54 µM)
MIC (Enterococcus faecium): 1 mg/L (≈ 2.54 µM)
MIC (Enterococcus faecalis [2]): 1 mg/L (≈ 2.54 µM)
MIC (Staphylococcus aureus [3]): 2 mg/L (≈ 5.08 µM)
ED50 (Mus musculus [7]): 30 mg/kg
MIC (Staphylococcus aureus [4]): 1 mg/L (≈ 2.54 µM)
MIC (Staphylococcus aureus [5]): 2 mg/L (≈ 5.08 µM)

O=C1O[C@@H](C/N=C(/S)N2CCSCC2)CN1c1cc(F)c2c(c1)OC[C@@H]1CCCN21
MIC (Enterococcus faecalis [1]): 16 mg/L (≈ 35.4 µM)
MIC (Enterococcus faecium): 16 mg/L (≈ 35.4 µM)
MIC (Enterococcus faecalis [2]): 16 mg/L (≈ 35.4 µM)
MIC (Staphylococcus aureus [3]): 16 mg/L (≈ 35.4 µM)
MIC (Staphylococcus aureus [4]): 16 mg/L (≈ 35.4 µM)
MIC (Staphylococcus aureus [5]): 16 mg/L (≈ 35.4 µM)

CS/C(S)=N\C[C@H]1CN(c2cc(F)c3c(c2)OC[C@@H]2CCCN32)C(=O)O1
MIC (Enterococcus faecalis [1]): 1 mg/L (≈ 2.52 µM)
MIC (Enterococcus faecalis [2]): 1 mg/L (≈ 2.52 µM)
MIC (Staphylococcus aureus [3]): 1 mg/L (≈ 2.52 µM)
MIC (Staphylococcus aureus [4]): 1 mg/L (≈ 2.52 µM)
MIC (Enterococcus faecalis [6]): 1 mg/L (≈ 2.52 µM)
MIC (Staphylococcus aureus [5]): 2 mg/L (≈ 5.03 µM)
ED50 (Mus musculus [8]): 30 mg/kg

O=C(CC(F)(F)F)NC[C@H]1CN(c2cc(F)c3c(c2)OC[C@@H]2CCCN32)C(=O)O1
MIC (Enterococcus faecalis [1]): 4 mg/L (≈ 9.58 µM)
MIC (Enterococcus faecium): 4 mg/L (≈ 9.58 µM)
MIC (Enterococcus faecalis [2]): 4 mg/L (≈ 9.58 µM)
MIC (Staphylococcus aureus [3]): 8 mg/L (≈ 19.2 µM)
MIC (Staphylococcus aureus [4]): 4 mg/L (≈ 9.58 µM)
MIC (Staphylococcus aureus [5]): 8 mg/L (≈ 19.2 µM)

O=C(CCl)NC[C@H]1CN(c2ccc3c(c2)OC[C@@H]2CCCN32)C(=O)O1
MIC (Enterococcus faecalis [1]): 4 mg/L (≈ 10.9 µM)
MIC (Enterococcus faecium): 8 mg/L (≈ 21.9 µM)
MIC (Staphylococcus aureus [4]): 2 mg/L (≈ 5.47 µM)
MIC (Enterococcus faecalis [6]): 4 mg/L (≈ 10.9 µM)
MIC (Staphylococcus aureus [5]): 4 mg/L (≈ 10.9 µM)

O=C(NC[C@H]1CN(c2ccc3c(c2)OC[C@@H]2CCCN32)C(=O)O1)C(Cl)Cl
MIC (Enterococcus faecalis [1]): 8 mg/L (≈ 20 µM)
MIC (Enterococcus faecium): 8 mg/L (≈ 20 µM)
MIC (Staphylococcus aureus [4]): 4 mg/L (≈ 9.99 µM)
MIC (Enterococcus faecalis [6]): 8 mg/L (≈ 20 µM)
MIC (Staphylococcus aureus [5]): 4 mg/L (≈ 9.99 µM)

O=C1O[C@@H](C/N=C(/S)N2CCCC2)CN1c1cc(F)c2c(c1)OC[C@@H]1CCCN21
MIC (Enterococcus faecalis [1]): 32 mg/L (≈ 76.1 µM)
MIC (Enterococcus faecium): 32 mg/L (≈ 76.1 µM)
MIC (Enterococcus faecalis [2]): 32 mg/L (≈ 76.1 µM)
MIC (Staphylococcus aureus [3]): 32 mg/L (≈ 76.1 µM)
MIC (Staphylococcus aureus [4]): 32 mg/L (≈ 76.1 µM)
MIC (Staphylococcus aureus [5]): 32 mg/L (≈ 76.1 µM)

CC(=O)NC[C@H]1CN(c2cc(F)c3c(c2)OC[C@@H]2CCCN32)C(=O)O1
MIC (Enterococcus faecalis [1]): 2 mg/L (≈ 5.72 µM)
MIC (Enterococcus faecium): 4 mg/L (≈ 11.4 µM)
MIC (Enterococcus faecalis [2]): 2 mg/L (≈ 5.72 µM)
MIC (Staphylococcus aureus [3]): 2 mg/L (≈ 5.72 µM)
ED50 (Mus musculus [7]): 8.6 mg/kg
MIC (Staphylococcus aureus [4]): 1 mg/L (≈ 2.86 µM)
MIC (Staphylococcus aureus [5]): 2 mg/L (≈ 5.72 µM)

CCCCCCC(=O)NC[C@H]1CN(c2cc(F)c3c(c2)OC[C@@H]2CCCN32)C(=O)O1
MIC (Enterococcus faecalis [1]): 32 mg/L (≈ 76.3 µM)
MIC (Enterococcus faecium): 32 mg/L (≈ 76.3 µM)
MIC (Enterococcus faecalis [2]): 32 mg/L (≈ 76.3 µM)
MIC (Staphylococcus aureus [3]): 32 mg/L (≈ 76.3 µM)
MIC (Staphylococcus aureus [4]): 32 mg/L (≈ 76.3 µM)
MIC (Staphylococcus aureus [5]): 32 mg/L (≈ 76.3 µM)

CC(=O)NC[C@H]1CN(c2ccc(N3CCOCC3)c(F)c2)C(=O)O1 [LINEZOLID]
MIC (Enterococcus faecium): 2 mg/L (≈ 5.93 µM)
ED50 (Mus musculus [7]): 3.91 mg/kg
MIC (Staphylococcus aureus [4]): 1 mg/L (≈ 2.96 µM)

CN[C@H](CC(C)C)C(=O)N[C@H]1C(=O)N[C@@H](CC(N)=O)C(=O)N[C@H]2C(=O)N[C@H]3C(=O)N[C@H](C(=O)N[C@H](C(=O)O)c4cc(O)cc(O)c4-c4cc3ccc4O)[C@H](O)c3ccc(c(Cl)c3)Oc3cc2cc(c3O[C@@H]2O[C@H](CO)[C@@H](O)[C@H](O)[C@H]2O[C@H]2C[C@](C)(N)[C@H](O)[C@H](C)O2)Oc2ccc(cc2Cl)[C@H]1O [VANCOMYCIN]
MIC (Enterococcus faecalis [1]): 2 mg/L (≈ 1.38 µM)
MIC (Enterococcus faecium): > 32 mg/L
MIC (Enterococcus faecalis [6]): 2 mg/L (≈ 1.38 µM)
ED50 (Mus musculus [8]): 3.93 mg/kg
